Calls of active or inactive are those of the source. The rule behind the calls is not given here.
Assays:
Danio rerio [1] = species: Danio rerio; assay: Inhibition of BMPR1 in zebrafish assessed as penetrance of normal embryonic axis dorsalization at 10 uM treated continuously from 10 hrs post-fertilization measured at 48 hrs; parameters: scale not given: the % may be the effect or the level left
[2] = (§1) Inhibition of BMPR1-mediated Smad-1 phosphorylation in BMP4-stimulated mouse PASMC treated 30 mins before BMP4 challenge measured after 30 mins by immunoblot analysis
Summary of the method: (§2)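 Mouse PASMCs were held 24 h in 0.5% FCS RPMI, preincubated 30 min with a dose range of compound, then stimulated 30 min with BMP4. Phospho-SMAD1/5/8 and phospho-p38 were detected by immunoblot and quantitated by phosphorimager (RLU). IC50 was derived from a Hill plot of phospho-SMAD1/5/8 inhibition.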

Mus musculus [3] = species: Mus musculus; assay: as §1; summary of the method: as §2
Danio rerio [4] = species: Danio rerio; assay: Inhibition of BMPR1 in zebrafish assessed as increase in egr2b expression at 10 uM treated at 12 hrs post-fertilization measured at 48 hrs
Danio rerio [5] = species: Danio rerio; assay: Inhibition of BMPR1 in zebrafish assessed as penetrance of mild embryonic axis dorsalization at 2 uM treated at 3 hrs post-fertilization measured at 48 hrs; parameters: scale not given: the % may be the effect or the level left
Summary of the method: (§3)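 Compound added at the stated times and concentrations. Gross morphology scored visually at up to 48 h.p.f. for dorsalization of the embryonic axis.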

Mus musculus [6] = species: Mus musculus; assay: Inhibition of ALK3-mediated Smad-1 phosphorylation in BMPR2 deficient mouse PASMC at 10 uM by immunoblot analysis
Summary of the method: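 BMPR-II–deficient mouse PASMCs (RPMI, 10% FBS) transiently transfected with constitutively active ALK2, ALK3 or ALK6 cDNA, or plasmid-only control. Incubated with or without compound (10 µM). Extracts lysed in SDS buffer, run on SDS-PAGE and immunoblotted for phospho-SMAD1/5/8; quantitated by phosphorimager.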

Mus musculus [7] = species: Mus musculus; assay: Inhibition of BMPR1-mediated Smad-1 phosphorylation in BMP7-stimulated mouse BMPR2 deficient PASMC at 4 uM treated 30 mins before BMP7 challenge measured after 30 mins by immunoblot analysis
Summary of the method: (§4)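 PASMCs (wild-type or BMPR-II–deficient) were kept 24 h in RPMI with 0.5% FCS, preincubated 30 min with compound or vehicle, then stimulated 30 min with recombinant BMP (10 ng ml−1). Extracts in SDS-lysis buffer were immunoblotted for phospho-SMAD1/5/8, with total SMAD1 and α-tubulin as loading controls. Bands were quantitated by phosphorimager.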

Danio rerio [8] = species: Danio rerio; assay: Inhibition of BMPR1 in zebrafish assessed as penetrance of moderate embryonic axis dorsalization at 10 uM treated at 3 hrs post-fertilization measured at 48 hrs; parameters: scale not given: the % may be the effect or the level left; summary of the method: as §3
C2C12 = assay: Inhibition of BMPR1-mediated osteoblast differentiation in BMP6-stimulated mouse C2C12 cells assessed as decrease in alkaline phosphatase level at 4 uM by spectrophotometry; assay type: cell-based
Summary of the method: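 C2C12 cells were seeded at 2,000 per well in DMEM with 2% FBS and treated in quadruplicate with BMP4 or BMP6 plus compound or vehicle. After 5 d, cells were lysed in TBS with 1% Triton X-100. Lysates were incubated 1 h with p-nitrophenylphosphate and alkaline phosphatase was read as absorbance at 405 nm. Cell count was measured by CyQuant in parallel wells.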

Mus musculus [9] = species: Mus musculus; assay: Inhibition of BMPR1-mediated Smad-8 phosphorylation in BMP4-stimulated mouse PASMC at 4 uM treated 30 mins before BMP4 challenge measured after 30 mins by immunoblot analysis
Summary of the method: (§5)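 Wild-type mouse PASMCs were kept in RPMI with 0.5% FCS for 24 h. They were preincubated with compound or vehicle for 30 min, then stimulated for 30 min with recombinant BMP2, BMP4, BMP6 or BMP7 at 10 ng ml−1. Lysates in SDS buffer were immunoblotted with anti-phospho-SMAD1/5/8. Total SMAD1 and α-tubulin served as loading controls, and bands were quantified by phosphorimager.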

[10] = (§6) Inhibition of BMPR1-mediated Smad-5 phosphorylation in BMP4-stimulated mouse PASMC treated 30 mins before BMP4 challenge measured after 30 mins by immunoblot analysis
Summary of the method: (§7)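 Mouse PASMCs were held 24 h in RPMI with 0.5% FCS. They were preincubated 30 min with test agent, noggin or vehicle, then exposed to recombinant BMP4 for 30 min. SDS lysates were immunoblotted for phospho-SMAD1/5/8 and bands quantified by phosphorimager. Dose-dependence was fitted as a Hill plot.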

Mus musculus [11] = species: Mus musculus; assay: as §6; summary of the method: as §7
Mus musculus [12] = species: Mus musculus; assay: Inhibition of BMPR1-mediated Smad-1 phosphorylation in BMP2-stimulated mouse BMPR2 deficient PASMC at 4 uM treated 30 mins before BMP2 challenge measured after 30 mins by immunoblot analysis; summary of the method: as §4
Danio rerio [13] = species: Danio rerio; assay: Inhibition of BMPR1 in zebrafish assessed as severity of embryonic axis dorsalization at 7.5 uM treated at 3 hrs post-fertilization measured at 48 hrs; parameters: scale not given: the % may be the effect or the level left
Mus musculus [14] = species: Mus musculus; assay: Inhibition of BMPR1-mediated Smad-1 phosphorylation in BMP4-stimulated mouse PASMC at 100 to 200 ng/ml treated 30 mins before BMP4 challenge measured after 30 mins by immunoblot analysis
Summary of the method: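 Mouse PASMCs were serum-reduced 24 h in 0.5% FCS RPMI, pretreated 30 min with noggin or vehicle, then given BMP4 for 30 min. Lysates in SDS buffer were immunoblotted for phospho-SMAD1/5/8 and phospho-MAPK p38, and signals were quantitated by phosphorimager.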

Danio rerio [15] = species: Danio rerio; assay: Inhibition of BMPR1 in zebrafish assessed as penetrance of normal embryonic axis dorsalization at 10 uM treated at 3 hrs post-fertilization measured at 48 hrs; parameters: scale not given: the % may be the effect or the level left
Danio rerio [16] = species: Danio rerio; assay: Inhibition of BMPR1 in zebrafish assessed as penetrance of mild embryonic axis dorsalization at 10 uM treated continuously from 6 hrs post-fertilization measured at 48 hrs; parameters: scale not given: the % may be the effect or the level left; summary of the method: as §3
Mus musculus [17] = species: Mus musculus; assay: Inhibition of BMPR1-mediated Smad-8 phosphorylation in BMP2-stimulated mouse PASMC at 4 uM treated 30 mins before BMP2 challenge measured after 30 mins by immunoblot analysis; summary of the method: as §5
Mus musculus [18] = species: Mus musculus; assay: Inhibition of BMPR1-mediated Smad-5 phosphorylation in BMP2-stimulated mouse BMPR2 deficient PASMC at 4 uM treated 30 mins before BMP2 challenge measured after 30 mins by immunoblot analysis
Mus musculus [19] = species: Mus musculus; assay: Inhibition of BMPR1-mediated Smad-8 phosphorylation in BMP7-stimulated mouse BMPR2 deficient PASMC at 4 uM treated 30 mins before BMP7measured after 30 mins by immunoblot analysis
Danio rerio [20] = species: Danio rerio; assay: Inhibition of BMPR1 in zebrafish assessed as severity of embryonic axis dorsalization at 2 uM treated at 3 hrs post-fertilization measured at 48 hrs; parameters: scale not given: the % may be the effect or the level left
Danio rerio [21] = species: Danio rerio; assay: Inhibition of BMPR1 in zebrafish assessed as severity of embryonic axis dorsalization at 10 uM treated continuously from 8 hrs post-fertilization measured at 48 hrs; parameters: scale not given: the % may be the effect or the level left
Danio rerio [22] = species: Danio rerio; assay: Inhibition of BMPR1 in zebrafish assessed as severity of embryonic axis dorsalization at 10 uM treated at 3 hrs post-fertilization measured at 48 hrs; parameters: scale not given: the % may be the effect or the level left
Danio rerio [23] = species: Danio rerio; assay: Inhibition of BMPR1 in zebrafish assessed as severity of embryonic axis dorsalization at 10 uM treated at 6 to 8 hrs post-fertilization measured at 48 hrs; parameters: scale not given: the % may be the effect or the level left

With `c1cc(-c2cnn3cc(-c4ccc(OCCN5CCCCC5)cc4)cnc23)ccn1` [DORSOMORPHIN] the Activity (Danio rerio [1]) was 100%, the IC50 [2] was 470 nM and the inhibition (Mus musculus [3]) was “Dose-dependent effect”. For the same molecule, the Activity (Danio rerio [4]) was “Active”, the Activity (Danio rerio [5]) was 0% and the inhibition (Mus musculus [6]) was “Active”. For the same molecule, the inhibition (Mus musculus [7]) was “Active”, the Activity (Danio rerio [8]) was 98% and the inhibition (C2C12) was “Active”. The inhibition (Mus musculus [9]) was “Active”, the IC50 [10] was 470 nM and the inhibition (Mus musculus [11]) was “Dose-dependent effect”. For the same molecule, the inhibition (Mus musculus [12]) was “Active”, the Activity (Danio rerio [13]) was 100% and the inhibition (Mus musculus [14]) was “Active”. For the same molecule, the Activity (Danio rerio [15]) was 0%, the Activity (Danio rerio [16]) was 22% and the inhibition (Mus musculus [17]) was “Active”. The inhibition (Mus musculus [18]) was “Active”, the inhibition (Mus musculus [19]) was “Active” and the Activity (Danio rerio [20]) was 0%. For the same molecule, the Activity (Danio rerio [21]) was 0%, the Activity (Danio rerio [22]) was 100% and the Activity (Danio rerio [23]) was 0%.
